Experimental data as given in ChEMBL document CHEMBL1139389, “Discovery of the Poly(ADP-ribose) polymerase (PARP) inhibitor 2-[(R)-2-methylpyrrolidin-2-yl]-1H-benzimidazole-4-carboxamide (ABT-888) for the treatment of cancer” (J Med Chem, 2009).
pKi: −log10 of the molar value.

Tests used:
[1] = Oral bioavailability in CD1 mouse at 10 mg/kg; assay type: ADME, organism-based; details: in vivo
Summary of the method: (§1)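 Mouse PK: oral dose 10 mg/kg in 2.5% EtOH, 1 drop Tween-80, 25% PEG400 in PBS; iv dose 3 mg/kg in 2.5% EtOH, 5% DMSO, 1 drop Tween-80, 25% PEG400 in PBS. Oral bioavailability, iv half-life, oral AUC and Cmax derived from plasma profiles.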

[2] = Half life in CD1 mouse at 3 mg/kg, iv; assay type: ADME, organism-based; parameters: dose 3 mg/kg, route intravenous; details: in vivo; summary of the method: as §1
[3] = AUC in CD1 mouse at 10 mg/kg, po; assay type: ADME, organism-based; parameters: dose 10 mg/kg, route oral; details: plasma; summary of the method: as §1
[4] = Cmax in CD1 mouse at 10 mg/kg, po; assay type: ADME, organism-based; parameters: dose 10 mg/kg, route oral; details: in vivo; summary of the method: as §1
[5] = molecular target: Poly [ADP-ribose] polymerase 2 (Homo sapiens, UniProt Q9UGN5); experiment: Inhibition of human recombinant PARP2
Chain of Poly [ADP-ribose] polymerase 2 (Q9UGN5 whole entry): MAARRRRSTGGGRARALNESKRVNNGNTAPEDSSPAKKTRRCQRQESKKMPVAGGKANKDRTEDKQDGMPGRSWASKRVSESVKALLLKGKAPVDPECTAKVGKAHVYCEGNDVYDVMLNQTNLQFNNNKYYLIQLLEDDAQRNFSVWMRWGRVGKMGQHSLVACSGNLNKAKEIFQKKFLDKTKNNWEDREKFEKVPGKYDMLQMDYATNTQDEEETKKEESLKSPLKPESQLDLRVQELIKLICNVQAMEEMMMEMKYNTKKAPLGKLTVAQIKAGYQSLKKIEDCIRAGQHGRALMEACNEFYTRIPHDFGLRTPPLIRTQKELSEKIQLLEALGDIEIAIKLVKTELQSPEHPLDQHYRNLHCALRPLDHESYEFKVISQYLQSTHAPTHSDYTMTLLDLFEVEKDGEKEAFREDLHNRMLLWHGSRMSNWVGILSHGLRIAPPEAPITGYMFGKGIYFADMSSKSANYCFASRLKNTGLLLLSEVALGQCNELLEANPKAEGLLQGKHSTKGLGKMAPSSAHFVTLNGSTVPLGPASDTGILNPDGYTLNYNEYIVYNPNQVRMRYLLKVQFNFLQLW

Structure (SMILES) | bioavailability [1] [%] | half-life [2] [h] | AUC [3] [ng·h/mL] | Cmax [4] [ng/mL] | pKi [5]
CC1(c2nc3c(C(N)=O)cccc3[nH]2)CCCCN1 (stereo not given) | 93 | 1.5 | 1500 | 500 | 
CC1(c2nc3c(C(N)=O)cccc3[nH]2)CCNC1 (stereo not given) |  |  |  |  | 8.70
